ChEMBL document CHEMBL4130483, “Leishmanicidal and cytotoxic activity of hederagenin-bistriazolyl derivatives” (Eur J Med Chem, 2017)
One block for each molecule: values may come before it. The source made the active and inactive calls.

Columns and labels:
FaDu = assay: Cytotoxicity against human FADU cells assessed as reduction in cell viability incubated fro 96 hrs by SRB assay; type: functional, cell-based
[1] = Ratio of selectivity index of test compound to hederagenin by measuring ratio of CC50 for dog DH82 cells to IC50 for antileishmanial activity against Leishmania infantum MHOM/BR/70/BH46 intracellular amastigotes infected in canine DH82 cells; type: toxicity, cell-based
[2] = Selectivity index, ratio of CC50 for human HepG2 cells to IC50 for antileishmanial activity against Leishmania infantum MHOM/BR/70/BH46 intracellular amastigotes infected in canine DH82 cells; type: toxicity, cell-based; conditions: read-out: Ratio CC50/IC50
Procedure, shortened: (§1)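 SI = CC50 in BGM or HepG2 cells (MTT) divided by the intracellular amastigote IC50.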

SW-1736 = assay: Cytotoxicity against human SW1736 cells assessed as reduction in cell viability incubated fro 96 hrs by SRB assay; type: functional, cell-based; conditions: SW-1736, 96 h
Procedure, shortened: (§2)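 Sulforhodamine B photometric assay after 96 h treatment. Monolayers were grown in RPMI 1640 with L-glutamine, 10% heat-inactivated FBS and penicillin/streptomycin at 37 °C in humidified 5% CO2. Cut-off was 30 μM, or 60 μM for the parent. EC50 was averaged from at least three independent experiments, each in four replicates. Betulinic acid was the positive standard.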

HT-29 [3] = assay: Cytotoxicity against human HT-29 cells assessed as reduction in cell viability incubated fro 96 hrs by SRB assay; type: functional, cell-based; conditions: HT-29, 96 h; procedure, shortened: as §2
Leishmania infantum [4] = assay: Antileishmanial activity against Leishmania infantum MHOM/BR/70/BH46 intracellular amastigotes infected in canine DH82 cells assessed as as inhibition of cell growth at 1000 uM incubated for 48 hrs by ELISA method; type: functional; conditions: MHOM/BR/70/BH46, DH82, 48 h, read-out: GI
[5] = Selectivity index, ratio of CC50 for African green monkey BGM cells to IC50 for antileishmanial activity against Leishmania infantum MHOM/BR/70/BH46 intracellular amastigotes infected in canine DH82 cells; type: toxicity, cell-based; conditions: read-out: Ratio CC50/IC50; procedure, shortened: as §1
A2780 [6] = assay: Cytotoxicity against human A2780 cells assessed as reduction in cell viability incubated fro 96 hrs by SRB assay; type: functional, cell-based; conditions: A2780, 96 h; procedure, shortened: as §2
[7] = Cytotoxicity in African green monkey BGM cells assessed as reduction in cell viability incubated for 48 hrs by MTT assay; type: cell-based; conditions: chlorocebus aethiops
Procedure, shortened: (§3)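 MTT colorimetric assay with microscopic monitoring. CC50 is the concentration cytotoxic to 50% of BGM or HepG2 cells. Potassium antimonyl tartrate trihydrate was the positive control.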

[8] = Selectivity index, ratio of CC50 for dog DH82 cells to IC50 for antileishmanial activity against Leishmania infantum MHOM/BR/70/BH46 intracellular amastigotes infected in canine DH82 cells; type: toxicity, cell-based; conditions: read-out: Ratio CC50/IC50
Procedure, shortened: (§4)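 SI = CC50 in DH82 macrophages (MTT) divided by IC50 against intracellular L. infantum BH46 amastigotes.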

[9] = Ratio of selectivity index of test compound to potassium antimonyl tartrate by measuring ratio of CC50 for dog DH82 cells to IC50 for antileishmanial activity against Leishmania infantum MHOM/BR/70/BH46 intracellular amastigotes infected in canine DH82 cells; type: toxicity, cell-based
[10] = Cytotoxicity in human HepG2 cells assessed as reduction in cell viability incubated for 48 hrs by MTT assay; type: cell-based; procedure, shortened: as §3
A-375 = assay: Cytotoxicity against human A375 cells assessed as reduction in cell viability incubated fro 96 hrs by SRB assay; type: functional, cell-based; conditions: A-375, 96 h; procedure, shortened: as §2
Leishmania infantum [11] = assay: Antileishmanial activity against Leishmania infantum MHOM/BR/70/BH46 intracellular amastigotes infected in canine DH82 cells assessed as as inhibition of cell growth; type: functional, organism-based; conditions: MHOM/BR/70/BH46, DH82
Procedure, shortened: (§5)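 L. infantum BH46 intracellular amastigotes. Phase II testing at 0.1, 1.0, 10 and 100 μM. IC50 is the concentration inhibiting in vitro growth by 50%, taken from dose-response curves (log concentration vs inhibition) run in four replicates. Potassium antimonyl tartrate trihydrate served as positive control.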

[12] = Cytotoxicity in dog DH82 cells assessed as reduction in cell viability incubated for 48 hrs by MTT assay; type: cell-based, Canis lupus familiaris
Procedure, shortened: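 DH82 canine macrophage viability was monitored microscopically and by MTT colorimetric assay. CC50 is the concentration cytotoxic to 50% of DH82 cells. Potassium antimonyl tartrate trihydrate was the positive control.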

Leishmania infantum [13] = assay: Antileishmanial activity against Leishmania infantum MHOM/BR/70/BH46 intracellular amastigotes infected in canine DH82 cells assessed as as inhibition of cell growth incubated for 48 hrs by ELISA method; type: functional, organism-based; conditions: MHOM/BR/70/BH46, DH82, 48 h; procedure, shortened: as §5
[14] = Selectivity index, ratio of CC50 for dog DH82 cells to IC50 for Leishmania infantum MHOM/BR/70/BH46 intracellular amastigotes infected in canine DH82 cells; type: toxicity, cell-based; procedure, shortened: as §4
Leishmania infantum [15] = assay: Antiparasitic activity against Leishmania infantum; type: functional, organism-based
HT-29 [16] = assay: Induction of cell membrane permeability changes in human HT-29 cells at 15 uM incubated for 24 hrs by AO/PI staining based fluorescence microscopy; type: functional
Procedure, shortened: (§6)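 HT29 cells were treated for 24 h, then stained with acridine orange and propidium iodide. Morphology and membrane permeability were assessed by fluorescence microscopy against an untreated control.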

HT-29 [17] = assay: Induction of cell morphology changes in human HT-29 cells at 15 uM incubated for 24 hrs by AO/PI staining based fluorescence microscopy; type: functional; procedure, shortened: as §6
A549 = assay: Cytotoxicity against human A549 cells; type: functional, cell-based
MCF7 = assay: Cytotoxicity against human MCF7 cells; type: functional, cell-based
HT-29 [18] = assay: Cytotoxicity against human HT-29 cells; type: functional, cell-based
A2780 [19] = assay: Cytotoxicity against human A2780 cells; type: functional, cell-based
518A2 = assay: Cytotoxicity against human 518A2 cells; type: functional, cell-based
8505C = assay: Cytotoxicity against human 8505C cells; type: functional, cell-based

Structure (SMILES): CC1(C)CC[C@]2(C(=O)OCc3cn(Cc4ccccc4F)nn3)CC[C@]3(C)C(=CC[C@@H]4[C@@]5(C)CC[C@H](O)[C@@](C)(COCc6cn(Cc7ccccc7F)nn6)[C@@H]5CC[C@]43C)[C@@H]2C1
EC50 (FaDu): > 30 µM
Ratio [1]: 8
selectivity ratio [2]: > 178
EC50 (SW-1736): > 30 µM
EC50 (HT-29 [3]): 16.3 µM
inhibition of growth at 1000 µM (Leishmania infantum [4]): 65%
selectivity ratio [5]: > 178
EC50 (A2780 [6]): 21.6 µM
CC50 at 48 h [7]: > 1000 µM
selectivity ratio [8]: > 178
Ratio [9]: 1780
CC50 at 48 h [10]: > 1000 µM
EC50 (A-375): 28.5 µM
IC50 (Leishmania infantum [11]): 5.6 µM
CC50 at 48 h [12]: > 1000 µM
IC50 (Leishmania infantum [13]): 5.6 µM
selectivity ratio [14]: > 178

Structure (SMILES): C#CCOC[C@@]1(C)[C@@H]2CC[C@]3(C)[C@H](CC=C4[C@@H]5CC(C)(C)CC[C@]5(C(=O)OCC#C)CC[C@]43C)[C@@]2(C)CC[C@@H]1O
selectivity ratio [2]: 3.7
inhibition of growth at 1000 µM (Leishmania infantum [4]): 77.2%
selectivity ratio [5]: 3.5
CC50 at 48 h [7]: 99 µM
selectivity ratio [8]: 9
CC50 at 48 h [10]: 104 µM
CC50 at 48 h [12]: 259 µM
IC50 (Leishmania infantum [13]): 28.8 µM

Structure (SMILES): CC1(C)CC[C@]2(C(=O)OCc3cn(Cc4ccc(F)cc4F)nn3)CC[C@]3(C)C(=CC[C@@H]4[C@@]5(C)CC[C@H](O)[C@@](C)(COCc6cn(Cc7ccc(F)cc7F)nn6)[C@@H]5CC[C@]43C)[C@@H]2C1
EC50 (FaDu): > 30 µM
selectivity ratio [2]: 0.7
EC50 (SW-1736): > 30 µM
EC50 (HT-29 [3]): > 30 µM
inhibition of growth at 1000 µM (Leishmania infantum [4]): 52.4%
selectivity ratio [5]: 0.6
EC50 (A2780 [6]): > 30 µM
CC50 at 48 h [7]: 99.7 µM
selectivity ratio [8]: 0.9
CC50 at 48 h [10]: 105 µM
EC50 (A-375): > 30 µM
CC50 at 48 h [12]: 140 µM
IC50 (Leishmania infantum [13]): 155 µM

Structure (SMILES): CC1(C)CC[C@]2(C(=O)O)CC[C@]3(C)C(=CC[C@@H]4[C@@]5(C)CC[C@H](O)[C@@](C)(CO)[C@@H]5CC[C@]43C)[C@@H]2C1 [HEDERAGENIN]
EC50 (FaDu): > 60 µM
selectivity ratio [2]: > 16.2
EC50 (SW-1736): > 60 µM
EC50 (HT-29 [3]): > 60 µM
inhibition of growth at 1000 µM (Leishmania infantum [4]): 55.5%
selectivity ratio [5]: 0.9
EC50 (A2780 [6]): > 60 µM
CC50 at 48 h [7]: 57 µM
selectivity ratio [8]: > 10
CC50 at 48 h [10]: > 1000 µM
EC50 (A-375): > 60 µM
CC50 at 48 h [12]: > 1000 µM
IC50 (Leishmania infantum [15]): 61.6 µM

Structure (SMILES): Cc1ccc(C(=O)Cn2cc(COC[C@@]3(C)[C@@H]4CC[C@]5(C)[C@H](CC=C6[C@@H]7CC(C)(C)CC[C@]7(C(=O)OCc7cn(CC(=O)c8ccc(C)cc8)nn7)CC[C@]65C)[C@@]4(C)CC[C@@H]3O)nn2)cc1
EC50 (FaDu): > 30 µM
Ratio [1]: 14
selectivity ratio [2]: > 135
EC50 (SW-1736): > 30 µM
EC50 (HT-29 [3]): > 30 µM
inhibition of growth at 1000 µM (Leishmania infantum [4]): 63.7%
selectivity ratio [5]: > 135
EC50 (A2780 [6]): > 30 µM
CC50 at 48 h [7]: > 1000 µM
selectivity ratio [8]: > 135
Ratio [9]: 10
CC50 at 48 h [10]: > 1000 µM
EC50 (A-375): > 30 µM
CC50 at 48 h [12]: > 1000 µM
IC50 (Leishmania infantum [13]): 7.4 µM

Structure (SMILES): CC1(C)CC[C@]2(C(=O)OCc3cn(CC(=O)c4ccc(C#N)cc4)nn3)CC[C@]3(C)C(=CC[C@@H]4[C@@]5(C)CC[C@H](O)[C@@](C)(COCc6cn(CC(=O)c7ccc(C#N)cc7)nn6)[C@@H]5CC[C@]43C)[C@@H]2C1
EC50 (FaDu): 12.1 µM
EC50 (SW-1736): 11.9 µM
EC50 (HT-29 [3]): 7.4 µM
inhibition of growth at 1000 µM (Leishmania infantum [4]): 8.8%
Activity (HT-29 [16]): inactive
EC50 (A2780 [6]): 11.2 µM
EC50 (A-375): 10.6 µM
Activity (HT-29 [17]): inactive

IC50 (Leishmania infantum [15]): 32 to 34 µM
Structure (SMILES): CC1(C)CC[C@]2(C(=O)OCc3cn(Cc4cccc(Br)c4)nn3)CC[C@]3(C)C(=CC[C@@H]4[C@@]5(C)CC[C@H](O)[C@@](C)(CO)[C@@H]5CC[C@]43C)[C@@H]2C1
EC50 (A549): 3 to 4.1 µM
EC50 (MCF7): 3 to 4.1 µM
EC50 (HT-29 [18]): 3 to 4.1 µM
EC50 (A2780 [19]): 3 to 4.1 µM
EC50 (518A2): 3 to 4.1 µM
EC50 (8505C): 3 to 4.1 µM

Structure (SMILES): CC1(C)CC[C@]2(C(=O)OCc3cn(Cc4cccc([N+](=O)[O-])c4)nn3)CC[C@]3(C)C(=CC[C@@H]4[C@@]5(C)CC[C@H](O)[C@@](C)(CO)[C@@H]5CC[C@]43C)[C@@H]2C1
EC50 (A549): 3 to 4.1 µM
EC50 (MCF7): 3 to 4.1 µM
EC50 (HT-29 [18]): 3 to 4.1 µM
EC50 (A2780 [19]): 3 to 4.1 µM
EC50 (518A2): 3 to 4.1 µM
EC50 (8505C): 3 to 4.1 µM

Structure (SMILES): CC1(C)CC[C@]2(C(=O)OCc3cn(Cc4cccc(Cl)c4)nn3)CC[C@]3(C)C(=CC[C@@H]4[C@@]5(C)CC[C@H](O)[C@@](C)(CO)[C@@H]5CC[C@]43C)[C@@H]2C1
EC50 (A549): 3 to 4.1 µM
EC50 (MCF7): 3 to 4.1 µM
EC50 (HT-29 [18]): 3 to 4.1 µM
EC50 (A2780 [19]): 3 to 4.1 µM
EC50 (518A2): 3 to 4.1 µM
EC50 (8505C): 3 to 4.1 µM

Structure (SMILES): CC1(C)CC[C@]2(C(=O)OCc3cn(Cc4ccc([N+](=O)[O-])cc4)nn3)CC[C@]3(C)C(=CC[C@@H]4[C@@]5(C)CC[C@H](O)[C@@](C)(COCc6cn(Cc7ccc([N+](=O)[O-])cc7)nn6)[C@@H]5CC[C@]43C)[C@@H]2C1
EC50 (FaDu): > 30 µM
selectivity ratio [2]: > 38
EC50 (SW-1736): > 30 µM
EC50 (HT-29 [3]): > 30 µM
inhibition of growth at 1000 µM (Leishmania infantum [4]): 58.6%
selectivity ratio [5]: > 38
EC50 (A2780 [6]): > 30 µM
CC50 at 48 h [7]: > 1000 µM
selectivity ratio [8]: > 38
CC50 at 48 h [10]: > 1000 µM
EC50 (A-375): > 30 µM
CC50 at 48 h [12]: > 1000 µM
IC50 (Leishmania infantum [13]): 25.9 µM
